Read-outs that look alike come from different tables or passages of the source.
Columns and labels:
[1] = tested on: Candida albicans (ATCC 18804); experiment: Antifungal bioassay, growth of the pathogenic yeast; type: cell-based; settings: ATCC18804, read-out: growth inhibition of C. albicans cells
[2] = tested on: Plasmodium falciparum Dd2; experiment: Antimalarial bioassay, 72 h parasite growth assay; type: cell-based; settings: DD2, read-out: P. falciparum IC50
Summary of the method: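 72 h growth assay of test compounds on the drug-resistant Dd2 strain of Plasmodium falciparum, following an earlier protocol with minor modifications. Artemisinin was the positive control.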

[3] = tested on: human colon cancer (HT-29) cell line; experiment: Cytotoxicity assay against HT-29 human colon cancer cells; settings: for HT-29 ED50: HT-29 human colon cancer cells, > 20 µM considered inactive
NF-κB p65 subunit = NF-κB p65 subunit (Homo sapiens, UniProt Q04206); experiment: Enzyme-based ELISA NF-κB; type: biochemical
[4] = tested on: human colon cancer (HT-29) cell line
Plasmodium falciparum = settings: cited from earlier work
P. falciparum strain 3D7 = settings: read-out: IC50, in vitro antimalarial activity; cited from earlier work
[5] = read-out: NF-κB (p65) IC50, enzyme-based ELISA, > 20 µM considered inactive

Sequence of NF-κB p65 subunit (Q04206 whole entry): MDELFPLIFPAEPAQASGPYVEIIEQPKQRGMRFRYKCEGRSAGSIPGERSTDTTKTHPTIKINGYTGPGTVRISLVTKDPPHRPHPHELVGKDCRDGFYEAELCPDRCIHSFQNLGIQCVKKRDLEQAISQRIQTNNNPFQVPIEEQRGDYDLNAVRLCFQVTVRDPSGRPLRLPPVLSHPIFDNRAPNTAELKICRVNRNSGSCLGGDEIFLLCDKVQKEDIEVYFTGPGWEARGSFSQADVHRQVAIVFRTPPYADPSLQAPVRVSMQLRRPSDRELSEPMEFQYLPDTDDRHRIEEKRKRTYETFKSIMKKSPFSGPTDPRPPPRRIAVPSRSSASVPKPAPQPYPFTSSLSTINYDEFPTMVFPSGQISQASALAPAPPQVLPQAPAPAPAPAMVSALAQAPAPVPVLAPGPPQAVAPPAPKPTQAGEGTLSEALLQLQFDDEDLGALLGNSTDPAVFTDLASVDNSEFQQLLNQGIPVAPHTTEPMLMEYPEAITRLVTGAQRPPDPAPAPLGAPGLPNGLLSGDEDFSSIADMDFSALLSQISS

Row | Molecule | HT-29 ED50 [3] | IC50 (NF-κB p65 subunit; [5]) | further results
1 | C[C@@H]1[C@H](O)[C@@H](C)/C=C/C=C/C=C/C=C/C=C/C=C/C=C/[C@H](O[C@@H]2O[C@H](C)[C@@H](O)[C@H](N)[C@@H]2O)C[C@@H]2O[C@](O)(C[C@@H](O)C[C@@H](O)[C@H](O)CC[C@@H](O)C[C@@H](O)CC(=O)O[C@H]1C)C[C@H](O)[C@H]2C(=O)O [amphotericin B] | – | – | inhibition at 200 µg/mL [1]: 100%
2 | C=C(C)[C@@H]1CC[C@]2(CO)CC[C@]3(C)[C@H](CC[C@@H]4[C@@]5(C)CC[C@H](O)C(C)(C)[C@@H]5CC[C@]43C)[C@@H]12 [Compound 6, betulin] | > 20 µM | – | IC50 [2]: > 10 µM; IC50 (NF-κB p65 subunit): > 20 µM
3 | C[C@@H]1CC[C@H]2[C@@H](C)C(=O)O[C@@H]3O[C@@]4(C)CC[C@@H]1[C@]32OO4 [Artemisinin, reference compound] | – | – | IC50 [2]: 0.0007 µM
4 | C=C(C)C1CCC2(CO)CCC3(C)C(CCC4C5(C)CCC(O)C(C)(COC(=O)/C=C\c6ccc(O)cc6)C5CCC43C)C12 (stereo not drawn) [Compound 5, 23-O-(Z)-p-coumaroyl-23-hydroxybetulin] | 18.4 µM | > 20 µM | cytotoxic effect against HT-29 cells (in words) [4]: marginal cytotoxic effects
5 | C=C(C)C1CCC2(CO)CCC3(C)C(CCC4C5(C)CCC(O)C(C)(COC(=O)/C=C/c6ccc(O)cc6)C5CCC43C)C12 (stereo not drawn) [Compound 4, 23-O-(E)-p-coumaroyl-23-hydroxybetulin] | > 20 µM | > 20 µM | –
6 | C=C(C)C1CCC2(CO)CCC3(C)C(CCC4C5(C)CCC(OC(=O)/C=C/c6ccc(O)cc6)C(C)(CO)C5CCC43C)C12 (stereo not drawn) [Compound 2, 3-O-(E)-p-coumaroyl-23-hydroxy-3-epi-betulin] | 13.2 µM | > 20 µM | cytotoxic effect against HT-29 cells (in words) ([3]; HT-29 cells): marginal cytotoxic effects
7 | C=C(C)[C@@H]1CC[C@]2(COC(C)=O)CC[C@]3(C)[C@H](CC[C@@H]4[C@@]5(C)CC[C@H](OC(C)=O)C(C)(C)[C@@H]5CC[C@]43C)[C@@H]12 [Compound 8, 3,28-O-diacetylbetulin] | > 20 µM | > 20 µM | –
8 | O-tigloylcyclovirobuxeine-B | – | – | IC50, in vitro antiplasmodial activity (Plasmodium falciparum): 0.46 µg/mL; IC50 (Plasmodium falciparum; read-out: IC50, in vitro antiplasmodial activity): 0.92 µM
9 | C=C(C)[C@@H]1CC[C@]2(CO)CC[C@]3(C)[C@H](CC[C@@H]4[C@@]5(C)CC[C@H](O)[C@@](C)(CO)[C@@H]5CC[C@]43C)[C@@H]12 [Compound 9, 23-hydroxybetulin] | > 20 µM | 4 µM | –
10 | C=C(C)C1CCC2(CO)CCC3(C)C(CCC4C5(C)CCC(OC(=O)/C=C\c6ccc(O)cc6)C(C)(CO)C5CCC43C)C12 (stereo not drawn) [Compound 3, 3-O-(Z)-p-coumaroyl-23-hydroxy-3-epi-betulin] | 3.3 µM | > 20 µM | –
11 | C=C(C)[C@@H]1CC[C@]2(C(=O)OC)CC[C@]3(C)[C@H](CC[C@@H]4[C@@]5(C)CC[C@H](O)C(C)(C)[C@@H]5CC[C@]43C)[C@@H]12 [its methylate] | – | – | IC50 (P. falciparum strain 3D7): 7 µM
12 | CC(=O)O[C@H]1C(=O)[C@@]2(C)[C@H]([C@H](OC(=O)c3ccccc3)[C@]3(O)C[C@H](OC(=O)[C@H](O)[C@@H](NC(=O)c4ccccc4)c4ccccc4)C(C)=C1C3(C)C)[C@]1(OC(C)=O)CO[C@@H]1C[C@@H]2O [Paclitaxel, reference compound] | 0.001 µM | – | –
13 | C=C(C)C1CCC2(CO)CCC3(C)C(CCC4C5(C)CCC(OC(=O)/C=C/c6ccc(O)cc6)C(C)(CO)C5CCC43C)C12 (stereo not drawn) [Compound 1, 3-O-(E)-p-coumaroyl-23-hydroxybetulin] | > 20 µM | > 20 µM | –
14 | N-3-benzoyldihydrocyclomicrophylline F [Compound 7] | 1.9 µM | > 20 µM | –

— publication PMC4545412 (Planta medica, 2015)
